TAAR1 antag = human TAAR1 antagonism; Q96RJ0; CHO RD-HGA16 TAAR1, Fluo-8 calcium fluorescence, antagonist; inhibition, % at 3 µM; 1.5% of 360,000 active; AID 624466;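 active = inhibition above a per-plate cutoff, the mean inhibition of test compounds on that plate plus 3 SD, cut at about 49% in these data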
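test system = CHO RD-HGA16 cells bearing hTAAR1 | replication = singlicate | controls = DMSO-only wells and EC80 β-PEA-stimulated wells | reagent = EC80 β-phenethylamine stimulus | read-out basis = percent inhibition of PEA-evoked calcium signal, max/basal emission ratio | schedule = seeding 17-24 h prior, 75-min 37 °C, 30-min RT dye loading | signal = kinetic Fluo-8 calcium fluorescence measurement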
M4 ag = CHRM4 agonism in calcium assay. P08173. CHO-K1 hM4/Gqi5, Fluo-8 calcium fluorescence; vehicle 0%, full acetylcholine response 100%. activation, % at 3 µM. 0.14% of 360,000 active;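 active = activation above the run mean over all test wells plus 3 SD, cut at about 32% in these data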;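 also: peak over basal fluorescence ratio per well then scaled between controls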
Target sequence (P08173 whole entry, looked up): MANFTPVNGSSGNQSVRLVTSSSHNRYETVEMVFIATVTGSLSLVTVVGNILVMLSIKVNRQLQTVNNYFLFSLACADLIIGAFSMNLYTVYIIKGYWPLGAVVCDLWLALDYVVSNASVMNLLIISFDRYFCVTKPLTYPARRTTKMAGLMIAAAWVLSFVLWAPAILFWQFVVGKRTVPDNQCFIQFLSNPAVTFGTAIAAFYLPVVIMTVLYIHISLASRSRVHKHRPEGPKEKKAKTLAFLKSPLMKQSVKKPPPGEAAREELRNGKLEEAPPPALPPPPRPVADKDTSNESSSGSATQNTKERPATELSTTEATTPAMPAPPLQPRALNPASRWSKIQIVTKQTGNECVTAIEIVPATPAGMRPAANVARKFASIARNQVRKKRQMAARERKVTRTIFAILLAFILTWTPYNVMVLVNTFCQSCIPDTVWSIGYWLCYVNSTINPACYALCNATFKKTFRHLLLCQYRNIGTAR
CHRM4 antagonist = CHRM4 antagonism in calcium assay; CHO-hM4 cells, ACh EC80, Fluo-8 calcium fluorescence; inhibition, % at 3 µM; 0.73% of 360,000 active; AID 624125;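 active = inhibition above its plate's cutoff, the mean inhibition of sample wells plus 3 SD, cut at about 27% in these data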
TAAR1 ag = agonists of human TAAR1. 0.99% of 360,000 active. activation, % at 3 µM. CHO RD-HGA16 TAAR1, Fluo-8 calcium fluorescence; vehicle wells 0%, saturating PEA agonist 100%. AID 624467;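 active = activation above the mean activation of all test compounds in the run plus 3 SD, cut at about 38% in these data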
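System: CHO-derived RD-HGA16 cells with stable Gα16 and human TAAR1 / Times: 17-24 h plating, Fluo-8 75 min 37 °C, 30 min RT / Technique: calcium-sensitive Fluo-8 signal, excitation 470-495, emission 515-575 nm / Measure: % activation relative to PEA EC100 response / Benchmarks: DMSO and PEA EC100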
CHRM4 PAM = CHRM4 positive allosteric modulation; activation, % at 3 µM; 0.4% of 360,000 active; AID 624126; CHO-K1 hM4/Gqi5, Fluo-8 calcium fluorescence, ACh EC20; 0% = ACh EC20, 100% = maximal ACh;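 active = activation above its plate's cutoff, the mean activation of sample wells plus 3 SD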
Of the large screens only hits and unclear results are named; the others gave an inactive call. Only some compounds are listed: those with a hit (about 3% of all), similar ones and a draw of the others.

Cc1ccc(OCC(=O)N2CCc3ccccc3C2)c(C)c1	TAAR1 ag 42
COCCn1cnc2c1c(=O)n(CC(=O)Nc1cc(C)on1)c(=O)n2Cc1ccccc1	CHRM4 PAM 24
COCC(=O)Nc1ccc(N2CCOCC2)c(S(=O)(=O)Nc2ccccc2OC)c1	none
COc1ccc(C(=O)/C=C2/C(=O)Nc3ccccc32)cc1	none
CC(C)N(CC#CCC(O)(c1ccccc1)C1CCCC1)CCO (stereo unspecified)	none
COC(=O)Cn1ccnc1[N+](=O)[O-]	none
CC1=C(C(=O)Nc2cccc(C(=O)N3CCN(c4cccc(C(F)(F)F)c4)CC3)c2)SCCO1	TAAR1 antag 56
CCCCCC(C)NC(=O)CN1C(=O)NC(C)(c2ccc3ccccc3c2)C1=O (stereo unspecified)	CHRM4 PAM 23
COCc1cc(N2CCNC[C@H]2C)ccc1N1CCS(=O)(=O)CC1	none (no result: M4 ag, CHRM4 antagonist, CHRM4 PAM)
CC(=O)OCCNc1cc(N2CCN(C)CC2)c2noc3c2c1C(=O)c1ccccc1-3	none
COc1ccc(NC(=O)C2CCN(C(=O)c3cccs3)CC2)cc1OC	none
Cc1ccc(-n2c(-c3ccc(Br)cc3)c[n+]3c2CCc2ccc4cccnc4c2-3)cc1	CHRM4 antagonist 41.2
CCN(Cc1ccccc1)C(=O)c1cc2c(=O)oc3ccc(C)cc3c2s1	TAAR1 antag 83
C1=C(CCNc2ncnc3c2[nH]c2ccccc23)CCCC1	CHRM4 antagonist 31.8
CCCCCCCC[n+]1cccc2c3ccccc3ccc21	CHRM4 antagonist 65
Cc1ccc(-c2nc(C(=O)NCCCN(C)C)cc3c2[nH]c2ccccc23)cc1	none
COc1ccc(CN2CCNC(=O)C2CC(=O)NC2CCCC2)cc1OC (stereo unspecified)	none
COc1ccccc1-c1cccc2[nH]c3c(c12)CCN1C(=O)[C@H]2[C@H](C)ON(C)[C@H]2C[C@@H]31	none (no result: M4 ag, CHRM4 antagonist, CHRM4 PAM)
CCc1cccc2c1Sc1ccccc1CC2N1CCNCC1 (stereo unspecified)	none
CCOc1ccc(S(=O)(=O)Nc2ccc(C(=O)NCC3CCCO3)cc2)cc1 (stereo unspecified)	none
CCOC1CCCc2oc(-c3ccc(N(C)C)cc3)c(C(=O)OC)c21 (stereo unspecified)	none
CN(N=Cc1ccc2c(c1)OCO2)C(=O)c1ccccc1N	none (no result: M4 ag, CHRM4 antagonist, CHRM4 PAM)
Cc1ccc(C(=O)COC(=O)CNC(=O)c2ccccc2)s1	CHRM4 PAM 22
Cc1cc2oc(C(=O)NCc3ccccc3)cc(=O)c2cc1C	CHRM4 antagonist 98.0
COc1ccc(CNCC(O)(c2ccccc2)c2ccc(Cl)cc2)cc1 (stereo unspecified)	CHRM4 antagonist 28
O=C(N/N=C/C=C/c1ccccc1)C1CC1c1ccccc1 (stereo unspecified)	CHRM4 PAM 17.3
Cc1cc(C)n(-c2nnc(C)n2/N=C/c2ccccc2OCc2ccccc2Cl)n1	none
CCOc1ccc(C(=O)Nc2cc(-c3nc4ccccc4[nH]3)ccc2Cl)cc1[N+](=O)[O-]	TAAR1 antag 53
CC(NS(=O)(=O)c1ccc(F)cc1)C(c1cccs1)N1CCOCC1 (stereo unspecified)	CHRM4 antagonist 54.1
CC(=O)C[C@H](O)CC(=O)[C@H]1OC(=O)CC/C=C\Cc2ccccc21	CHRM4 PAM 25
COc1ccc(C2CC(=O)C(c3ccc(Cl)cc3)=CN2Cc2ccccc2)cc1 (stereo unspecified)	none (no result: M4 ag, CHRM4 antagonist, CHRM4 PAM)
COc1ccc(-c2nn(-c3ccccc3)cc2C=O)cc1[N+](=O)[O-]	TAAR1 antag 48.8
CCOc1ccccc1NC(=O)c1ccccc1-c1nc(-c2ccccc2OC)no1	TAAR1 antag 66
CC(C)(C)C(=O)c1c(N)[nH]c(C(=O)c2ccccc2)c1-c1ccccc1	none (no result: M4 ag, CHRM4 antagonist, CHRM4 PAM)
Cc1cccc(NC(=O)C2(c3ccc([N+](=O)[O-])cc3)CCCC2)c1	TAAR1 ag 47.8
C[C@@H]1ON(C)[C@H]2C[C@H]3c4[nH]c5cccc(-c6cccc(F)c6)c5c4CCN3C(=O)[C@@H]12	none (no result: M4 ag, CHRM4 antagonist, CHRM4 PAM)
